# How the values were obtained:
# [1] = target: T1, Glutamate receptor ionotropic, AMPA (Rattus norvegicus, UniProt P19490+P19491+P19492+P19493); experiment: In vitro binding affinity for rat cortical membrane Ionotropic glutamate receptor AMPA determined using [3H]AMPA as radioligand
# [2] = target: Glutamate receptor ionotropic, kainate; experiment: In vitro binding affinity for rat cortical membrane KA receptor determined using [3H]KA as radioligand
# [3] = target: T2, Metabotropic glutamate receptor 5 (Rattus norvegicus, UniProt P31424); experiment: Inhibitory constant against cloned rat Metabotropic glutamate receptor 5 expressed in Chinese Hamster Ovary (CHO) cells; type: cell-based
# T2 sequence (P31424 whole entry): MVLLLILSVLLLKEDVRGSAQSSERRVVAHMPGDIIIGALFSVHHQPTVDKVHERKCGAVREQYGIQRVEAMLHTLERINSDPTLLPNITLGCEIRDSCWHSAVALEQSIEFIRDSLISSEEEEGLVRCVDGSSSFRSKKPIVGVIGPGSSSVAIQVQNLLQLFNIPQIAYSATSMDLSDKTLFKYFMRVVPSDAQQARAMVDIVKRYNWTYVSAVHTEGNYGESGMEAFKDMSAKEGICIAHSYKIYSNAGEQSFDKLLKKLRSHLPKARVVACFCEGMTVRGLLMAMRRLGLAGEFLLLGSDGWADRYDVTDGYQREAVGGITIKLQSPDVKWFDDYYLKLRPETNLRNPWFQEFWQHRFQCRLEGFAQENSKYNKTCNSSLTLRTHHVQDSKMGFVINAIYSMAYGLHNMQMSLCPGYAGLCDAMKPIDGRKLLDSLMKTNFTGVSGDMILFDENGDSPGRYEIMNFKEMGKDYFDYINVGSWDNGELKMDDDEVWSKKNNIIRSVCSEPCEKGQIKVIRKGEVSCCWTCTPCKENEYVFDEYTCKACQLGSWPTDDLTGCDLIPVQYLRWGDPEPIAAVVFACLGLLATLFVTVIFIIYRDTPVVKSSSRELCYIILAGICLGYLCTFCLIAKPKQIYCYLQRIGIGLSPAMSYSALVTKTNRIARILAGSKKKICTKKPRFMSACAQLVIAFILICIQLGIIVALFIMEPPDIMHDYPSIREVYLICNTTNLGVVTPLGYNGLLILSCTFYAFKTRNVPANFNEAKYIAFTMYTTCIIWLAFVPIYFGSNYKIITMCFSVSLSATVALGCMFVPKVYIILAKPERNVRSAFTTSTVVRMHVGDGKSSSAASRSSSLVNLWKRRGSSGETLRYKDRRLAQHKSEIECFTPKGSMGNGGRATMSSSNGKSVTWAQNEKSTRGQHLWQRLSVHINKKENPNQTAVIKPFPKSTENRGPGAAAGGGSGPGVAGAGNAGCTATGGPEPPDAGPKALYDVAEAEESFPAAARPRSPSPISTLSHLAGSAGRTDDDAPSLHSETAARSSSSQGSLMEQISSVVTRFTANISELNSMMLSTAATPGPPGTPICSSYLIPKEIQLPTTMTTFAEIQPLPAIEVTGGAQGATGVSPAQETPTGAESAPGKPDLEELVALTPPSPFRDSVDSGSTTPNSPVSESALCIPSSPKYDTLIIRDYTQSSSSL
# Method in brief: (§1)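 Cloned rat mGluR1α, mGluR2, mGluR4a or mGluR5a stably expressed in CHO cell lines; cells maintained and tested by a previously described procedure.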
# [4] = target: T3, Metabotropic glutamate receptor 4 (Rattus norvegicus, UniProt P31423); experiment: Inhibitory constant against cloned rat Metabotropic glutamate receptor 4 expressed in Chinese Hamster Ovary (CHO) cells; type: cell-based; method in brief: as §1
# T3 sequence (P31423 whole entry): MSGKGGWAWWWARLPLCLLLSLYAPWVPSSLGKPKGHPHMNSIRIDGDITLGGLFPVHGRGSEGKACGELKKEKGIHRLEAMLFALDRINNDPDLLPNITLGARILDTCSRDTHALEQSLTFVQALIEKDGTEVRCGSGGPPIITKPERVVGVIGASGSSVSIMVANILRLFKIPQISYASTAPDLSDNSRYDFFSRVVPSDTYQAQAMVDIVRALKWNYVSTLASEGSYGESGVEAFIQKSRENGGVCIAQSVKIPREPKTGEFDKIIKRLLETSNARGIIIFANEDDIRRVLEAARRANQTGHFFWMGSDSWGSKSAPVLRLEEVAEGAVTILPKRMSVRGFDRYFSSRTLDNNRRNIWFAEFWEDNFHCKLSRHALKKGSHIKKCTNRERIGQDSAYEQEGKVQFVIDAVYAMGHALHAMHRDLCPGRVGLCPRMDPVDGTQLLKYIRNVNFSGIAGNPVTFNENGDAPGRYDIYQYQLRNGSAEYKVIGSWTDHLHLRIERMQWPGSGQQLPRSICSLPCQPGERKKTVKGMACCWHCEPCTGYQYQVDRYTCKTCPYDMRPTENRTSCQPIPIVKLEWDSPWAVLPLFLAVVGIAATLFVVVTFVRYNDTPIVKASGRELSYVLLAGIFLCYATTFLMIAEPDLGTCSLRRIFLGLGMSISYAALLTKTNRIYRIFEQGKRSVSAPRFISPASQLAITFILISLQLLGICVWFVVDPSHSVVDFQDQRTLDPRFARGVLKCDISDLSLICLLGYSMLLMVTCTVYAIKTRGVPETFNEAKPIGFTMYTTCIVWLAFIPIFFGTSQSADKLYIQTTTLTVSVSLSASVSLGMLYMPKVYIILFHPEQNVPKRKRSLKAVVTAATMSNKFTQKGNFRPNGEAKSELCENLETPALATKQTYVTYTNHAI
# [5] = target: T3, Metabotropic glutamate receptor 4; experiment: Activity tested at cloned rat Metabotropic glutamate receptor 4 expressed in Chinese Hamster Ovary (CHO) cells; type: functional, cell-based; method in brief: as §1
# Mus musculus [6] = experiment: In vivo anticonvulsant activity determined as ip dose that blocked NMDA-induced clonic seizures induced in DBA/2 mice; type: functional
# Mus musculus [7] = experiment: In vivo anticonvulsant activity determined as ip dose that blocked NMDA-induced tonic seizures induced in DBA/2 mice after ip administration; type: functional
# Mus musculus [8] = experiment: In vivo anticonvulsant activity determined as ip dose that blocked clonic seizures induced by audiogenic stimuli in DBA/2 mice after pretreatment with D-serine; type: functional
# Method in brief: (§2)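 DBA/2 mice pretreated with D-serine (300 nmol/mouse, icv) 30 min […], then tested for audiogenic seizures (110 dB sound, clonic/tonic phases scored).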
# Mus musculus [9] = experiment: In vivo anticonvulsant activity determined as ip dose that blocked clonic seizures induced in DBA/2 mice by audiogenic stimuli; type: functional
# Method in brief: (§3)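 Male DBA/2 mice (6–12 g, 22–26 days old) given drug or vehicle ip (DMSO, pH 7.3–7.7 with phosphate buffer). After 45 min, a 110 dB sound for 60 s or until clonus; seizures scored (wild running, clonic, tonic, respiratory arrest).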
# Mus musculus [10] = experiment: In vivo anticonvulsant activity determined as ip dose that blocked tonic seizures induced by audiogenic stimuli in DBA/2 mice after pretreatment with D-serine; type: functional; method in brief: as §2
# Mus musculus [11] = experiment: In vivo anticonvulsant activity determined as ip dose that blocked tonic seizures induced in DBA/2 mice by audiogenic stimuli; type: functional; method in brief: as §3
# Mus musculus [12] = experiment: In vivo anticonvulsant activity determined as ip dose that blocked 3,5-DHPG induced clonic seizures induced in DBA/2 mice; type: functional
# Method in brief: (§4)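 DBA/2 mice (n = 10 per group) given agent ip at 10–100 μmol/kg 15 min before icv DHPG (1.5 μmol); seizure-related activity observed for 90 min.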
# Mus musculus [13] = experiment: In vivo anticonvulsant activity determined as ip dose that blocked 3,5-DHPG induced tonic seizures induced in DBA/2 mice after; type: functional; method in brief: as §4
# Rattus norvegicus [14] = organism: Rattus norvegicus; experiment: Agonist activity tested in rat cortical slice model; type: functional
# Method in brief: (§5)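 Rat cortical slice model; compounds tested up to 1000 μM both as agonists and as antagonists. Antagonism measured against responses to NMDA (10 μM), AMPA (5 μM) or KA (5 μM), agonist applied for a further 90 s.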
# Rattus norvegicus [15] = organism: Rattus norvegicus; experiment: Antagonist activity against responses induced by 10 uM NMDA tested in rat cortical slice model; type: functional
# Method in brief: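 Rat cortical slices; antagonism of responses induced by 10 μM NMDA, agonist applied for a further 90 s; IC50 derived.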
# [16] = target: Metabotropic glutamate receptor 2 (Rattus norvegicus) (UniProt P31421); experiment: Activity tested at cloned rat mGluR2 receptor expressed in Chinese Hamster Ovary (CHO) cells at 1 mM concentration; type: functional, cell-based
# Sequence of Metabotropic glutamate receptor 2 (Rattus norvegicus) (P31421 19-872 limits assumed): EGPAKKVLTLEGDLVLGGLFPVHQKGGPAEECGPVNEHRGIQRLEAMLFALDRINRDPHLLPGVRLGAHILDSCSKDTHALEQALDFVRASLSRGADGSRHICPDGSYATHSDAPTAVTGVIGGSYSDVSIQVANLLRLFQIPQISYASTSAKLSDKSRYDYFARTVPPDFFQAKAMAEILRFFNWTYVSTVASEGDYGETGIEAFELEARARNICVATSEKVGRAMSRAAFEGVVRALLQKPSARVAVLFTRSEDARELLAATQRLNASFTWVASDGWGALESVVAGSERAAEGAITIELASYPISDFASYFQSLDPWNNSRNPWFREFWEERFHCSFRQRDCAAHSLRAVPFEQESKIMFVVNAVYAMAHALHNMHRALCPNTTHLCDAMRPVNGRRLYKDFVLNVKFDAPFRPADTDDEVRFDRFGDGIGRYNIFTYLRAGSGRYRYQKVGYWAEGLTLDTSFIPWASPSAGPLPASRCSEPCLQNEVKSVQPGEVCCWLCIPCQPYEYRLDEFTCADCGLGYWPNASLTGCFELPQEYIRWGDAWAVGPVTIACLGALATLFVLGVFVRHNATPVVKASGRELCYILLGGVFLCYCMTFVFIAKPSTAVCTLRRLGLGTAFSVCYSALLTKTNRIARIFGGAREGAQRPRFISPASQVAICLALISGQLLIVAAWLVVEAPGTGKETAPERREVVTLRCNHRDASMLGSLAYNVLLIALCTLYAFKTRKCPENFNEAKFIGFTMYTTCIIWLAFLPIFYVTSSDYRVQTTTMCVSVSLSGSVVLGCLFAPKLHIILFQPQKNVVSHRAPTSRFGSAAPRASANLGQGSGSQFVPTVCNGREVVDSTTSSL
# Method in brief: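 Cloned rat mGluR2 in CHO cells; test compound at 1 mM, also checked for inhibition of the response to 30 μM Glu.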
# Rattus norvegicus [17] = organism: Rattus norvegicus; experiment: Percent inhibition of the response induced by 5 uM of AMPA at a concentration of 1 mM in rat; type: functional
# Glutamate NMDA receptor = experiment: In vitro binding affinity for rat cortical membrane N-methyl-D-aspartate glutamate receptor determined using [3H]CPP as radioligand
# [18] = target: Metabotropic glutamate receptor 1 (Rattus norvegicus, UniProt P23385); experiment: Inhibitory constant against cloned rat Metabotropic glutamate receptor 1 expressed in Chinese Hamster Ovary (CHO) cells; type: cell-based; method in brief: as §1
# Sequence of Metabotropic glutamate receptor 1 (P23385 whole entry): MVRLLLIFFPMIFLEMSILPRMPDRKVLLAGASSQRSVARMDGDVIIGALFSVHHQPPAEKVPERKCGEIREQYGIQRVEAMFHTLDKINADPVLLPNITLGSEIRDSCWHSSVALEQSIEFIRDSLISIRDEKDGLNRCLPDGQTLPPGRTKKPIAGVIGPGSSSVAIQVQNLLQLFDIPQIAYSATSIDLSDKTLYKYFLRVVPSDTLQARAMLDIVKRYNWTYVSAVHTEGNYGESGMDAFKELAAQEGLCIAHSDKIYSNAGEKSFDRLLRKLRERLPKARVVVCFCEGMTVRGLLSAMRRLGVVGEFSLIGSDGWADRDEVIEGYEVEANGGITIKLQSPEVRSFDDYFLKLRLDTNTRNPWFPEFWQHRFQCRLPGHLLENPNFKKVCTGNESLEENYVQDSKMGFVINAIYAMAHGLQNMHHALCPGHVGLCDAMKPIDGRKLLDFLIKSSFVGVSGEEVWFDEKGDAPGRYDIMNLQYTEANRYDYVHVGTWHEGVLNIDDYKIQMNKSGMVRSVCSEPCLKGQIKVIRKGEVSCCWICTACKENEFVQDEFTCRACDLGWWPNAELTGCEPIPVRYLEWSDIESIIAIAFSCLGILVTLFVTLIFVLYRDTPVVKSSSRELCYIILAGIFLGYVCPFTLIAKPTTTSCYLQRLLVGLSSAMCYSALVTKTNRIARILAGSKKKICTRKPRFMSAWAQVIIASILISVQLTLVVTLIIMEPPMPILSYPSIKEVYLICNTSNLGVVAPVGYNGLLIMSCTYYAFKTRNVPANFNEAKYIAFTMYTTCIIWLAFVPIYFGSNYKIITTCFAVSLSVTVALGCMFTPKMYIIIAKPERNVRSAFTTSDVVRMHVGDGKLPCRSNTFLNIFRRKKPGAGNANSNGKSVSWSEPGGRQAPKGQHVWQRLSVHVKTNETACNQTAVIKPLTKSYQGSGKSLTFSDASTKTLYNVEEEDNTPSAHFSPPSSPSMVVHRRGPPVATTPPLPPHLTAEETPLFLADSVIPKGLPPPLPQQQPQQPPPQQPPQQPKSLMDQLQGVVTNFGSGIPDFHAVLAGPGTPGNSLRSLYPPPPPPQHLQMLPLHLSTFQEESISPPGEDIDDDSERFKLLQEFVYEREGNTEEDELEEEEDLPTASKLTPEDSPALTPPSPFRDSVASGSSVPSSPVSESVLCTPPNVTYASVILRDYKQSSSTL
# Mus musculus [19] = experiment: In vivo anticonvulsant activity determined as potency that blocked NMDA-induced clonic seizures induced in DBA/2 mice; type: functional
# Mus musculus [20] = experiment: In vivo anticonvulsant activity determined as potency that blocked NMDA-induced tonic seizures induced in DBA/2 mice; type: functional
# Mus musculus [21] = experiment: In vivo anticonvulsant activity determined as potency that blocked clonic seizures induced by audiogenic stimuli in DBA/2 mice after pretreatment with D-serine; type: functional; method in brief: as §2
# Mus musculus [22] = experiment: In vivo anticonvulsant activity determined as potency that blocked clonic seizures induced in DBA/2 mice by audiogenic stimuli; type: functional
# Mus musculus [23] = experiment: In vivo anticonvulsant activity determined as potency that blocked tonic seizures induced by audiogenic stimuli in DBA/2 mice after pretreatment with D-serine; type: functional; method in brief: as §2
# Mus musculus [24] = experiment: In vivo anticonvulsant activity determined as potency that blocked tonic seizures induced in DBA/2 mice by audiogenic stimuli; type: functional
# Mus musculus [25] = experiment: In vivo anticonvulsant activity determined as icv dose that blocked 3,5-DHPG induced clonic seizures induced in DBA/2 mice; type: functional; details: central
# Mus musculus [26] = experiment: In vivo anticonvulsant activity determined as icv dose that blocked 3,5-DHPG induced tonic seizures induced in DBA/2 mice after; type: functional; details: central
# Mus musculus [27] = experiment: In vivo anticonvulsant activity determined as icv dose that blocked NMDA-induced tonic seizures induced in DBA/2 mice after ip administration; type: functional
# Method in brief: (§6)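 DBA/2 mice, n = 10 per group, were dosed with drug in DMSO buffered to pH 7.3–7.7, then given icv NMDA: 18.7 nmol/mouse for tonic extension or 1.9 nmol/mouse for clonic seizures. ED50 by Litchfield–Wilcoxon, 95% confidence limits.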
# Mus musculus [28] = experiment: In vivo anticonvulsant activity determined as icv dose that blocked clonic seizures induced by audiogenic stimuli in DBA/2 mice after pretreatment with D-serine; type: functional; details: central
# Mus musculus [29] = experiment: In vivo anticonvulsant activity determined as icv dose that blocked clonic seizures induced in DBA/2 mice by audiogenic stimuli; type: functional; details: central
# Method in brief: (§7)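 Male DBA/2 mice (6–12 g, 22–26 days old) received icv drug or vehicle (10 μL, 1 mm anterior to bregma, 1 mm lateral, 3 mm depth) under light ether anaesthesia. Drug was dissolved in DMSO, pH 7.3–7.7 with phosphate buffer. 45 min later, 110 dB bell for 60 s; wild running, clonus, tonic extension scored.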
# Mus musculus [30] = experiment: In vivo anticonvulsant activity determined as icv dose that blocked tonic seizures induced by audiogenic stimuli in DBA/2 mice after pretreatment with D-serine; type: functional; details: central
# Mus musculus [31] = experiment: In vivo anticonvulsant activity determined as icv dose that blocked tonic seizures induced in DBA/2 mice by audiogenic stimuli; type: functional; details: central; method in brief: as §7
# Mus musculus [32] = experiment: In vivo anticonvulsant activity determined as icv dose that blocked NMDA-induced clonic seizures induced in DBA/2 mice; type: functional; details: central; method in brief: as §6
# [33] = target: T1, Glutamate receptor ionotropic, AMPA; experiment: Binding affinity of compound was determined against Ionotropic glutamate receptor AMPA receptor, using radioligand [3H]- AMPA; type: protein-complex assay
# Mus musculus [34] = experiment: In vivo anticonvulsant activity determined as ip dose that blocked NMDA-induced tonic seizures induced in DBA/2 mice; type: functional
# Mus musculus [35] = experiment: In vivo anticonvulsant activity determined as ip dose that blocked 3,5-DHPG induced tonic seizures induced in DBA/2 mice; type: functional; method in brief: as §4
# Rattus norvegicus [36] = organism: Rattus norvegicus; experiment: Antagonist activity tested in rat cortical slice model; type: functional; method in brief: as §5
# [37] = target: Metabotropic glutamate receptor 2 (Rattus norvegicus, UniProt P31421); experiment: Activity tested at cloned rat mGluR2 receptor expressed in Chinese Hamster Ovary (CHO) cells; type: functional, cell-based
# Sequence of Metabotropic glutamate receptor 2 (P31421 whole entry): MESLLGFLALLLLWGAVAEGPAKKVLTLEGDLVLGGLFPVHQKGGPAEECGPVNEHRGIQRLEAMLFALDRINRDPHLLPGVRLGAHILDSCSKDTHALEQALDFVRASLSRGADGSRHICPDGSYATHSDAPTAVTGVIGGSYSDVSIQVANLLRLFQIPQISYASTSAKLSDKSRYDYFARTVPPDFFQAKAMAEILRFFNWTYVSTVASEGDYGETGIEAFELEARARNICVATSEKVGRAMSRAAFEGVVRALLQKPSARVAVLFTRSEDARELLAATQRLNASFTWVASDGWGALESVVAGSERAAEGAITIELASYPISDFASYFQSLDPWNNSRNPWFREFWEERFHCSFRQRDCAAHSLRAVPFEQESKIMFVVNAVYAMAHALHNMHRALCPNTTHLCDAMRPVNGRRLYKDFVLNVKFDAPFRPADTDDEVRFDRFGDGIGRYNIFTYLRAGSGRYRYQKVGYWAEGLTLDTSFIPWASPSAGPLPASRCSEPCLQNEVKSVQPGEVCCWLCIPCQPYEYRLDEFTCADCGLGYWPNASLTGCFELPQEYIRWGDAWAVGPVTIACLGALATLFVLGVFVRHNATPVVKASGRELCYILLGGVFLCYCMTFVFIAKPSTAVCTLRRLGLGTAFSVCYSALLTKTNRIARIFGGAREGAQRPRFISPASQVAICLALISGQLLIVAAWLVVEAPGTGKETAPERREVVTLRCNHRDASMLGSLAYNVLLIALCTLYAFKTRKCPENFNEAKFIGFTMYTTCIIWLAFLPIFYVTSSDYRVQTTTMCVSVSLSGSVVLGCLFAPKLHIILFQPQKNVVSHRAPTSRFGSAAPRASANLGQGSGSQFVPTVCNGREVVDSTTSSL
# Method in brief: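 Rat mGluR2 stably expressed in CHO cells, with cells maintained and tested as described in an earlier report. Agonism was assessed directly. Antagonism was assessed against a response to 30 μM Glu, with test compound at 1 mM.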
# [38] = target: T2, Metabotropic glutamate receptor 5; experiment: Activity tested at cloned rat Metabotropic glutamate receptor 5 expressed in Chinese Hamster Ovary (CHO) cells; type: functional, cell-based
# Method in brief: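 Rat mGluR5a splice variant expressed in a CHO cell line. Compounds were tested for agonist and antagonist action at this receptor.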
structure (smiles),measurement,setting,value
N[C@@]1(C(=O)O)C[C@@H]2ON=C(C(=O)O)[C@@H]2C1 (racemic),IC50,[1],> 100 µM
same,IC50,[2],> 100 µM
same,Ki,[3],640 µM
same,Ki,[4],> 1000 µM
same,EC50,[5],> 1000 µM
same,ED50,Mus musculus [6],54 µmol/kg
same,ED50,Mus musculus [7],39 µmol/kg
same,ED50,Mus musculus [8],33 µmol/kg
same,ED50,Mus musculus [9],28 µmol/kg
same,ED50,Mus musculus [10],27 µmol/kg
same,ED50,Mus musculus [11],22 µmol/kg
same,ED50,Mus musculus [12],70 µmol/kg
same,ED50,Mus musculus [13],45 µmol/kg
same,EC50,Rattus norvegicus [14],> 1000 µM
same,IC50,Rattus norvegicus [15],14 µM
same,Activation,[16],36%
same,Inhibition,Rattus norvegicus [17],32%
same,IC50,Glutamate NMDA receptor,0.49 µM
same,Ki,[18],94 µM
CCCC(CCC)C(=O)O [VALPROIC ACID],ED50,Mus musculus [19],878 µmol/kg
same,ED50,Mus musculus [20],498 µmol/kg
same,ED50,Mus musculus [21],275 µmol/kg
same,ED50,Mus musculus [22],258 µmol/kg
same,ED50,Mus musculus [23],205 µmol/kg
same,ED50,Mus musculus [24],187 µmol/kg
O=C(O)[C@H]1CN(C/C=C/P(=O)(O)O)CCN1 [MIDAFOTEL],ED50,Mus musculus [6],17 µmol/kg
same,ED50,Mus musculus [7],11 µmol/kg
same,ED50,Mus musculus [8],2.5 µmol/kg
same,ED50,Mus musculus [9],1.8 µmol/kg
same,ED50,Mus musculus [10],1.2 µmol/kg
same,ED50,Mus musculus [11],0.79 µmol/kg
same,ED50,Mus musculus [12],8.6 µmol/kg
same,ED50,Mus musculus [13],6.8 µmol/kg
same,IC50,Glutamate NMDA receptor,0.04 µM
O=C(O)c1cc(O)c2c(Cl)cc(Cl)cc2n1,ED50,Mus musculus [25],14 µmol/kg
same,ED50,Mus musculus [26],11 µmol/kg
same,ED50,Mus musculus [27],22 µmol/kg
same,ED50,Mus musculus [28],12 µmol/kg
same,ED50,Mus musculus [29],2.4 µmol/kg
same,ED50,Mus musculus [30],8.5 µmol/kg
same,ED50,Mus musculus [31],2.2 µmol/kg
same,ED50,Mus musculus [32],26 µmol/kg
O=C1NC(=O)C(c2ccccc2)(c2ccccc2)N1 [PHENYTOIN],ED50,Mus musculus [19],31 µmol/kg
same,ED50,Mus musculus [20],2.2 µmol/kg
same,ED50,Mus musculus [21],11 µmol/kg
same,ED50,Mus musculus [22],9.1 µmol/kg
same,ED50,Mus musculus [23],8.7 µmol/kg
same,ED50,Mus musculus [24],7.3 µmol/kg
N[C@H](CCCP(=O)(O)O)C(=O)O,IC50,Glutamate NMDA receptor,0.88 µM
NC(=O)OCC(COC(N)=O)c1ccccc1 [FELBAMATE],ED50,Mus musculus [19],122 µmol/kg
same,ED50,Mus musculus [20],51 µmol/kg
same,ED50,Mus musculus [21],674 µmol/kg
same,ED50,Mus musculus [22],204 µmol/kg
same,ED50,Mus musculus [23],328 µmol/kg
same,ED50,Mus musculus [24],97 µmol/kg
N[C@]1(C(=O)O)C[C@@H]2ON=C(C(=O)O)[C@@H]2C1 (racemic),IC50,[33],> 100 µM
same,IC50,[2],> 100 µM
same,Ki,[3],440 µM
same,Ki,[4],> 1000 µM
same,EC50,[5],> 1000 µM
same,ED50,Mus musculus [34],91 µmol/kg
same,ED50,Mus musculus [8],41 µmol/kg
same,ED50,Mus musculus [9],42 µmol/kg
same,ED50,Mus musculus [10],24 µmol/kg
same,ED50,Mus musculus [11],25 µmol/kg
same,ED50,Mus musculus [35],84 µmol/kg
same,EC50,Rattus norvegicus [14],> 1000 µM
same,IC50,Rattus norvegicus [36],> 1000 µM
same,EC50,[37],16 µM
same,IC50,Glutamate NMDA receptor,> 100 µM
same,Ki,[18],27 µM
CC(C)OC(=O)Nc1cccc(Cl)c1 [CHLORPROPHAM],ED50,Mus musculus [25],8.7 µmol/kg
same,ED50,Mus musculus [26],6.9 µmol/kg
same,ED50,Mus musculus [27],22 µmol/kg
same,ED50,Mus musculus [28],5.2 µmol/kg
same,ED50,Mus musculus [29],5.6 µmol/kg
same,ED50,Mus musculus [30],2.8 µmol/kg
same,ED50,Mus musculus [31],2.6 µmol/kg
same,ED50,Mus musculus [32],41 µmol/kg
N[C@@H](CCCP(=O)(O)O)C(=O)O,IC50,Glutamate NMDA receptor,29 µM
N[C@@]1(C(=O)O)CC[C@@H](C(=O)O)C1 (racemic),EC50,[38],23 µM
same,EC50,[5],800 µM
same,EC50,[37],2 µM
